Bioassay records deposited in PubChem by The Scripps Research Institute Molecular Screening Center.
In the library only some 4.3% were active in any assay of this set; here they are far more common.
TAAR1 antagonist: antagonists of human TAAR1. CHO RD-HGA16 TAAR1, Fluo-8 calcium fluorescence, antagonist. inhibition, % at 3 µM. 360,000 compounds, 1.5% hits. Q96RJ0;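 active = inhibition above a per-plate cutoff, the mean inhibition of test compounds on that plate plus 3 SD, cut at about 49% in these data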;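 also: 0% = DMSO plus EC80 beta-PEA response and 100% = DMSO alone without agonist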
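Assay system: CHO-derived RD-HGA16 cells stably expressing human TAAR1 plus Gα16. Timing: 140 s kinetic read after compound, 140 s after agonist. Technique: kinetic Fluo-8 calcium fluorescence measurement. Measure: % inhibition of agonist calcium response.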
OX1R antag-1: blocks the human orexin 1 receptor | OX1R-expressing cells, FRET antagonist read-out | AID 485270 | inhibition, % at 6.6 µM | 330,000 compounds, 1.8% hits; in the data active = inhibition mostly above about 38%, no sharp cut-off; inactive = mostly below about 40%;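 also: 0% = agonist challenge alone and 100% = reference antagonist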
TAAR1 ag: human TAAR1 agonism | Q96RJ0 | CHO RD-HGA16 TAAR1, Fluo-8 calcium fluorescence; vehicle wells 0%, saturating PEA agonist 100% | 360,000 compounds, 0.99% hits | activation, % at 3 µM;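 active = activation above the mean activation of all test compounds in the run plus 3 SD, cut at about 38% in these data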
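System: CHO-derived RD-HGA16 cells with stable Gα16 and human TAAR1 / Times: 17-24 h plating, Fluo-8 75 min 37 °C, 30 min RT / Technique: calcium-sensitive Fluo-8 signal, excitation 470-495, emission 515-575 nm / Measure: % activation relative to PEA EC100 response / Benchmarks: DMSO and PEA EC100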
OX1R antag-2: antagonists of human orexin 1 receptor; O43613; AID 434989; inhibition, % at 5 µM; 330,000 compounds, 0.43% hits; CHO/OX1R cells, Fluo-8 calcium fluorescence, orexin A;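 active = inhibition above its plate's threshold, mean inhibition of all tested compounds on the plate plus 3 SD, cut at about 37% in these data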;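 also: 0% = orexin A challenge wells and 100% = SB-334867-A antagonist wells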
CHO parental Ca: signal in parental CHO cells, OX1R antagonist counter-screen | parental CHO-K1, ATP-induced calcium, Fluo-8 fluorescence | inhibition, % at 5.6 µM | AID 463079 | 330,000 compounds, 0.63% hits;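 active = inhibition above that plate's mean sample inhibition plus 3 SD, cut at about 26% in these data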;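 also: 0% = ATP-challenged DMSO wells and 100% = DMSO wells without ATP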
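test system = CHO parental line | reagent = ATP stimulus | measured by = intracellular calcium via Fluo-8 no-wash fluorescent dye | control set = ATP and no-ATP DMSO wells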
GalR3 antagonist: antagonists of human GalR3. O60755. inhibition, % at 3 µM. HEK293 GalR3-CNG cAMP membrane potential fluorescence; galR3 body fused to GalR1 C-terminus. 360,000 compounds, 0.44% hits;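 active = inhibition above the screen-wide average plus 3 SD, cut at about 13% in these data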;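 also: forskolin and galanin both at EC90 stimulate the cells; cAMP rise reported by CNG channel membrane potential dye signal; 0% = forskolin plus galanin with DMSO and 100% = forskolin alone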
Target sequence (O60755 1-299 limits assumed): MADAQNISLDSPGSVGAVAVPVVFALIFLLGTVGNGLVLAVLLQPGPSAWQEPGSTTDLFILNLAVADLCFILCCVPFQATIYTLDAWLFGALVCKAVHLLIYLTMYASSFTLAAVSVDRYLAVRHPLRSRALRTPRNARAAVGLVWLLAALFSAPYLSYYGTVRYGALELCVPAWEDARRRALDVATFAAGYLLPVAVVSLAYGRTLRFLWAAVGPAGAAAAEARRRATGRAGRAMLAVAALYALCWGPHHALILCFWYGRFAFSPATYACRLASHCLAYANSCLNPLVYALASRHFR
Starred values were filed as active, the others as inactive; . = not tested or not shown.

SMILES	TAAR1 antagonist	OX1R antag-1	TAAR1 ag	OX1R antag-2	CHO parental Ca	GalR3 antagonist
CC(C)CNC(=O)COC(=O)c1c2c(nc3ccccc13)/C(=C\c1cccs1)CC2	50*	.	0	.	.	-6
CC(=O)NCc1ccc(-c2csc(-c3cccs3)n2)cc1	8	63*	0	-14	-9	-10
CC(C)(C)CC(=O)N1CCN(c2ccc(S(=O)(=O)N3CCOCC3)cc2[N+](=O)[O-])CC1	1	4	12	-7	-14	-7
COCc1ccc(CN2CCC(C(=O)Nc3cccc(-c4cccc(Cl)c4)c3)CC2)o1	21	12	18	74*	61*	-7
O=C(CCc1nc(-c2ccccc2F)no1)Nc1ccc(Oc2ccccc2)cc1	54*	55	12	62*	39*	-4
O=C(COC(=O)c1ccc([N+](=O)[O-])o1)NC1CCCCC1	18	24*	2	-30	-4	-5
COc1ccc(C(=O)N2CCC2(C)C(=O)NC(C)C)c(OC)c1 (stereo not drawn)	-8	.	2	.	.	-5
CCOc1cc(/C=N/Nc2nnc(C)n2N)ccc1OC(C)=O	-4	.	-1	.	.	-11
O=C1C=C(NCc2ccc(Cl)c(Cl)c2)CC1	3	3	1	-20	-1	-4
COc1ccc(N/N=C(\C#N)C(N)=O)cc1	10	12	-1	-6	-12	-4
COc1cccc(/C=N/Nc2nnc(C)n2N)c1O	-11	71*	-2	5	-1	-8
CC1=NN(c2ccccc2)C(=O)/C1=C\c1ccc(Oc2ccc([N+](=O)[O-])cc2[N+](=O)[O-])cc1	-3	50*	23	13	1	3
O=C(Nc1ccc(Cl)c(Cl)c1)O/N=C/c1ccncc1	-2	45	19	27	31*	-2
O=C(Nc1ccccc1N1CCN(C(=O)c2ccc(Cl)cc2)CC1)c1cc2ccccc2o1	33	15	5	-21	-33	-2
Clc1ccccc1-c1nc2nc3ccccc3nc2n1-c1ccc2c(c1)OCO2	49*	21	10	-10	-16	-5
COc1ccc(-n2ncc3c(N4CCN(c5cc(C)ccc5C)CC4)ncnc32)cc1	103*	17	-3	-18	-8	-2
O=C(Nc1ccccc1F)c1ccc2sc([C@H]3C[C@H](O)[C@@H](CO)O3)nc2c1	-12	.	1	.	.	-9
Cc1c(NC(=O)c2cc(-c3cccs3)nc3ccccc23)c(=O)n(-c2ccccc2)n1C	46	32	20	-25	-18	-4
CN(C)S(=O)(=O)c1ccc(Nc2ccc(-c3ccc4c(c3)OCCO4)nn2)cc1	49*	16	16	10	-2	0
CCOc1ccc(NC(=O)CN(C)C(=O)c2cc3c(s2)CCC3)cc1OCC	-16	.	-1	.	.	-3
CCOC(=O)C(Cc1ccc(O)cc1)NC(=O)CCc1c[nH]c2ccccc12 (stereo not drawn)	14	0	40*	9	9	-12
O=P(CCCCCCCCCP(=O)(c1ccccc1)c1ccccc1)(c1ccccc1)c1ccccc1	90*	26	33	86*	100*	-5
Cc1ccc(-n2cc(-c3ccccc3)c3c(N4CCOCC4)ncnc32)cc1	54*	.	6	.	.	-4
COc1ccc(C(=O)CC(C(=O)O)c2ccc3c(c2)OCO3)cc1OC (stereo not drawn)	-6	.	0	.	.	-4
Cc1ccsc1/C=N/NC(=O)c1nnn(-c2nonc2N)c1CN(C)c1ccccc1	49*	50*	7	20	-4	-2
CCNS(=O)(=O)c1ccc(CCC(=O)NCc2ccncc2)cc1	-31	-1	1	-7	1	1
C#CCN(CC(=O)OCC)S(=O)(=O)CCNC1CC1	2	.	1	.	.	-7
Cn1c2ccccc2c(=O)c2c(=O)n(C3CCCCCC3)c(C3CCCCC3)nc21	1	.	38*	.	.	-1
